Measured values as given in ChEMBL document CHEMBL1240468, “Regioselective hydrostannation of diarylalkynes directed by a labile ortho bromine atom: an easy access to stereodefined triarylolefins, hybrids of combretastatin A-4 and isocombretastatin A-4” (Eur J Med Chem, 2010).

Test system: HCT-116
Experiment: Cytotoxicity against human HCT116 cells after 72 hrs
Format: functional, cell-based
Details: HCT-116, 72 h; call rule not given here
In short: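 Cells seeded at 5 × 10³ per well in growth medium, cultured 24 h, then given compound in DMSO (under 0.1% final). After 72 h incubation, resazurin added for 2 h and fluorescence read (excitation 560 nm). IC50 taken as concentration reducing cell growth by 50% after 72 h treatment.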

Structure (SMILES)	IC50 [µM]
COCOc1cc(/C=C(/c2ccc(OC)c(OCOC)c2)c2cc(OC)c(OC)c(OC)c2Br)ccc1OC	> 10
COc1ccc(/C=C(\c2ccc(OC)cc2)c2cc(OC)c(OC)c(OC)c2)cc1	> 10
COc1ccc(/C(=C\c2cc(OC)c(OC)c(OC)c2)c2cc(OC)c(OC)c(OC)c2)cc1	> 10
COc1ccc(/C=C(/c2ccc(OC)cc2)c2cc(OC)c(OC)c(OC)c2)cc1	> 10
COc1ccc(/C(=C/c2ccc(OC)c(O)c2)c2cc(OC)c(OC)c(OC)c2)cc1	> 10
COc1ccc(/C=C(/c2ccc(C)cc2)c2cc(OC)c(OC)c(OC)c2)cc1O	3
COc1ccc(/C=C(\c2cc(OC)c(OC)c(OC)c2)c2ccc3ccccc3c2)cc1O	8
COc1ccc(/C=C(/c2ccc(OC)c(F)c2)c2cc(OC)c(OC)c(OC)c2)cc1O	8
COc1ccc(/C=C(/c2ccc(OC)c(O)c2)c2cc(OC)c(OC)c(OC)c2)cc1O	5
COc1ccc(/C(=C\c2cc(OC)c(OC)c(OC)c2)c2cc(OC)c(OC)c(OC)c2)c(Br)c1	> 10
COc1ccc(/C=C(/c2ccc(OC)cc2)c2cc(OC)c(OC)c(OC)c2Br)cc1	> 10
COc1ccc(/C(=C/c2ccc(OC)c(O[Si](C)(C)C(C)(C)C)c2)c2cc(OC)c(OC)c(OC)c2Br)cc1	> 10
C=C(c1ccc(OC)c(O)c1)c1cc(OC)c(OC)c(OC)c1	0.002
COc1ccc(/C=C\c2cc(OC)c(OC)c(OC)c2)cc1O [COMBRETASTATIN A4]	0.002

Test system: not listed separately
Experiment: Inhibition of sheep brain tubulin microtubule assembly by turbidimetry assay
Parameters: species or system Ovis aries
Details: not given
In short: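 Sheep brain tubulin purified by two assembly–disassembly cycles, about 2–3 mg/mL in 0.1 M MES, 0.5 mM MgCl2, 1 mM EGTA, 1 mM GTP, pH 6.6. Compounds in DMSO; incubation 10 min at 37 °C, then 5 min at 0 °C. Assembly followed continuously by turbidity at 350 nm at 37 °C.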

Structure (SMILES)	IC50
COc1ccc(/C(=C\c2cc(OC)c(OC)c(OC)c2)c2cc(OC)c(OC)c(OC)c2)c(Br)c1	Not Active
COc1ccc(/C=C(/c2ccc(OC)cc2)c2cc(OC)c(OC)c(OC)c2Br)cc1	Not Active
COc1ccc(/C(=C/c2ccc(OC)c(O[Si](C)(C)C(C)(C)C)c2)c2cc(OC)c(OC)c(OC)c2Br)cc1	Not Active

Now from value to compound:

IC50	Structure (SMILES)
Not Active	COc1ccc(/C(=C\c2cc(OC)c(OC)c(OC)c2)c2cc(OC)c(OC)c(OC)c2)cc1
Not Active	COc1ccc(/C=C(/c2ccc(C)cc2)c2cc(OC)c(OC)c(OC)c2)cc1O
Not Active	COc1ccc(/C=C(\c2cc(OC)c(OC)c(OC)c2)c2ccc3ccccc3c2)cc1O
Not Active	COc1ccc(/C=C(/c2ccc(OC)c(F)c2)c2cc(OC)c(OC)c(OC)c2)cc1O

Same assay, conditions: read-out: IC50

Structure (SMILES)	IC50 [µM]
COCOc1cc(/C=C(/c2ccc(OC)c(OCOC)c2)c2cc(OC)c(OC)c(OC)c2Br)ccc1OC	8
COc1ccc(/C=C(\c2ccc(OC)cc2)c2cc(OC)c(OC)c(OC)c2)cc1	8.1
C=C(c1ccc(OC)c(O)c1)c1cc(OC)c(OC)c(OC)c1	2.1

The next lines start with the values.

IC50 [µM]	Structure (SMILES)
8	COc1ccc(/C=C(/c2ccc(OC)cc2)c2cc(OC)c(OC)c(OC)c2)cc1
7.8	COc1ccc(/C(=C/c2ccc(OC)c(O)c2)c2cc(OC)c(OC)c(OC)c2)cc1
8.5	COc1ccc(/C=C(/c2ccc(OC)c(O)c2)c2cc(OC)c(OC)c(OC)c2)cc1O
